By IC50 is commonly meant the midpoint of a concentration-inhibition curve. As usually defined, the EC50 is the concentration at which the effect is half-maximal. A lower EC50 goes with higher potency in that assay. For orientation: inhibition means the percentage by which the read-out fell short of the control.

One experiment concerns HeLa. The experiment in a line: Antiproliferative activity against human HeLa cells assessed as decrease in cell growth measured after 48 hrs by SRB method. Type of experiment: functional, cell-based.
Experiment [1] in a line: Induction of microtubule depolymerisation in rat A-10 cell line measured after 18 hrs by indirect immunofluorescence method. The settings on record: a10. Summed up:
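Rat A-10 cells, chosen because they arrest in interphase without significant mitotic accumulation, were exposed to compounds for 18 h. Cellular microtubules were then visualized by indirect immunofluorescence. EC50 values come from at least three independent experiments.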

Experiment [2] is described as follows: Relative resistance, ratio of IC50 for antiproliferative activity against human SK-OV-3 MDR-1-6/6 cells expressing Pgp to IC50 antiproliferative activity against human SK-OV-3 cells. Type of experiment: functional.
The subject of a further experiment is SK-OV-3. Put plainly: Antiproliferative activity against human SK-OV-3 cells assessed as decrease in cell growth measured after 48 hrs by SRB method. Particulars: SK-OV-3, 48 h. The class given is functional, cell-based. On the technique in general: The SRB assay estimates cell density from bound dye.
The test system of another experiment is MDA-MB-435. Put plainly: Antiproliferative activity against human MDA-MB-435 cell line assessed as inhibition of cell proliferation measured after 48 hrs by SRB assay. Type of experiment: functional, cell-based. The settings on record: MDA-MB-435, 48 h. A digest of the protocol: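 MDA-MB-435 melanoma cells were assessed by sulforhodamine B assay. IC50 is the mean ± SD of at least three independent experiments, each run in triplicate.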

The nature of experiment [3]: Relative resistance, ratio of IC50 for inhibition of beta3 Tubulin (unknown origin) expressed in human HeLa cell line assessed as inhibition of cell proliferation to IC50 antiproliferative activity against human HeLa cells.
Experiment [4] can be described thus: Antiproliferative activity against human SK-OV-3 MDR-1-6/6 cells expressing Pgp assessed as decrease in cell growth measured after 48 hrs by SRB method. Type of experiment: functional. Particulars: SK-OV-3, 48 h.
In experiment [5] the test system is U-251. Put plainly: Antitumour activity against human U251 cells xenografted in NCr athymic nude nu/nu mouse assessed as decrease in tumour growth at 50 mg/kg once in a week. The class given is functional, organism-based. (In xenograft studies the graft and the host belong to different species.)
Experiment [6] has as its system U-251. Put plainly: Cytotoxicity against human U251 cell line assessed as inhibition of cell growth after 48 hrs by SRB assay. Type of experiment: functional, cell-based. Particulars: U-251, 48 h.
The nature of experiment [7]: Inhibition of bovine tubulin polymerization assessed as reduction in extent of assembly preincubated for 15 mins followed by addition of reaction mixture measured after 20 mins by turbidimetric assay. On the set-up: species or system Bos taurus. A digest of the protocol:
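After chilling, GTP was added (0.4 mM final). Turbidity at 350 nm was read after a jump from 0 °C to 30 °C.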

The species entered for experiment [8] is Bos taurus. Put plainly: Inhibition of [3H]colchicine binding to bovine tubulin at 5 uM measured after 10 mins by scintillation counting. A digest of the protocol: (§1)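 Purified bovine brain tubulin at 1.0 µM was mixed with 5.0 µM [3H]colchicine and inhibitor, plus components that stabilize colchicine binding, in 5% DMSO; tubulin was added last, on ice. Binding ran 10 min at 37 °C and was stopped with ice water. Mixtures were filtered through stacked DEAE-cellulose filters, and bound radiolabel was measured by scintillation counting.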

The species entered for experiment [9] is Bos taurus. The experiment in a line: Inhibition of [3H]colchicine binding to bovine tubulin at 1 uM measured after 10 mins by scintillation counting. Summed up: as §1

Calls of active or inactive are those of the source. No cut-off for these calls is given here.

Take `COc1cccc2cc(N(C)c3nc(N)nc4c3CCC4)ccc12`: the IC50 with HeLa was 0.0126 µM; in the experiment with SK-OV-3, 0.0149 µM; with MDA-MB-435, 0.0087 µM; in [4] it was 0.0196 µM. Further, a half-maximal effect in [1] (EC50) was put at 0.026 µM. Further, the figures for the “Ratio IC50” value in [2] and in experiment [3] were 1.3 and 0.8, respectively.

As to `Cn1nnc2c(C(N)=O)ncn2c1=O`, in the experiment with U-251 [5], the inhibition entry is “Active”.

The molecule `COc1ccc(/C=C\c2cc(OC)c(OC)c(OC)c2)cc1O` [COMBRETASTATIN A4] registered a concentration for a half-maximal effect (EC50) in experiment [1] of 0.013 µM. The IC50 in [4] came to 0.0066 µM.

In experiment [1], `COc1ccc(N(C)c2nc(C)nc3c2CC(C)C3)cc1` (configuration not stated) had an EC50 of 0.282 µM. Further, the concentration for half-maximal inhibition (IC50) in the experiment on MDA-MB-435 came to 0.0257 µM.

For `COc1cccc2c(N(C)c3nc(C)nc4c3CCC4)cccc12`, the concentration for half-maximal inhibition (IC50) in the experiment with HeLa was found to be 1.2 µM; in the experiment with SK-OV-3 it was 1.2 µM; in the experiment on MDA-MB-435, 0.82 µM; in the experiment with U-251 [6], 0.0389 µM; in [4] it was 1.3 µM. In [1], the EC50 stood at 3.7 µM. For the same molecule, the “Ratio IC50” value stood at 1.1 in experiment [2] and 0.7 in experiment [3].

With `COc1ccc2c(N(C)c3ncnc4c3CCC4)cccc2c1`, the concentration for half-maximal inhibition (IC50) is greater than 20 µM in experiment [7] and 0.133 µM in the experiment on U-251 [6]. In experiment [1], the EC50 was greater than 10 µM.

`COc1ccc(N(C)c2nc(C)nc3c2CCC3)c2ccccc12`: the IC50 in [7] was determined as 1.4 µM; in the experiment with HeLa, 0.25 µM; in the experiment on SK-OV-3 it was 0.33 µM; in the experiment on MDA-MB-435, 0.23 µM; with U-251 [6], 0.0351 µM; in experiment [4], 0.4 µM. In addition, the EC50 in experiment [1] is 0.5 µM. In addition, the “Ratio IC50” value in [2] is recorded as 1.2; in [3], 0.7. In the experiment filed under Bos taurus [8], this molecule came in with an inhibition of 72%.

As for `COc1ccc(N(C)c2nc(C)nc3c2CCC3)cc1`, the IC50 was found to be 1.6 µM in experiment [7] and 0.0164 µM in experiment [4]. In addition, in [1], the EC50 is 0.026 µM. Further, the results for the inhibition in the experiment filed under Bos taurus [8] and in the experiment filed under Bos taurus [9] were 92% and 70%, respectively.

For `COc1ccc2c(N(C)c3nc(C)nc4c3CCC4)cccc2c1`, the concentration for half-maximal inhibition (IC50) in experiment [7] was greater than 20 µM; with U-251 [6], 0.0883 µM. For the same molecule, the EC50 in experiment [1] was greater than 10 µM.

Regarding `COc1cccc2cc(N(C)c3ncnc4c3CCC4)ccc12`, the IC50 in [7] came out at 1.2 µM; in the experiment with HeLa it was 0.0564 µM; with SK-OV-3, 0.037 µM; in the experiment with MDA-MB-435, 0.034 µM; with U-251 [6], 0.0725 µM; in experiment [4], 0.074 µM. For the same molecule, the response in experiment [1] was half-maximal at 0.184 µM (EC50). Also, the “Ratio IC50” value in experiment [2] came to 2; in experiment [3], 0.8. Moreover, the figures for the inhibition in the experiment filed under Bos taurus [8] and in the experiment listed under Bos taurus [9] were 93% and 77%, respectively.

The values above are taken from ChEMBL document CHEMBL4680306, “The 3-D conformational shape of N-naphthyl-cyclopenta[d]pyrimidines affects their potency as microtubule targeting agents and their antitumor activity” (Bioorg Med Chem, 2021).
